Test results taken from ChEMBL document CHEMBL3297689, “Phenylalanine-Based Inactivator of AKT Kinase: Design, Synthesis, and Biological Evaluation” (ACS Med Chem Lett, 2014).

Experiments:
[1] = target: 3-phosphoinositide-dependent protein kinase 1 (Homo sapiens) (UniProt O15530); test: Inhibition of PDK1 (unknown origin) at 1 uM in presence of 100 uM ATP
[2] = target: Mitogen-activated protein kinase kinase kinase kinase 5 (Homo sapiens) (UniProt Q9Y4K4); test: Inhibition of MAP4K5 (unknown origin) at 1 uM in presence of 100 uM ATP
[3] = target: Epidermal growth factor receptor (Homo sapiens) (UniProt P00533); test: Inhibition of EGFR (unknown origin) at 1 uM in presence of 100 uM ATP
[4] = target: Mitogen-activated protein kinase 1 (Homo sapiens) (UniProt P28482); test: Inhibition of MAPK1 (unknown origin) at 1 uM in presence of 100 uM ATP
[5] = target: Mitogen-activated protein kinase 3 (Homo sapiens) (UniProt P27361); test: Inhibition of MAPK3 (unknown origin) at 1 uM in presence of 100 uM ATP
[6] = target: cGMP-dependent protein kinase 1 (Homo sapiens) (UniProt Q13976); test: Inhibition of PRKG1 (unknown origin) at 1 uM in presence of 100 uM ATP
[7] = target: Mitogen-activated protein kinase 14 (Homo sapiens) (UniProt Q16539); test: Inhibition of MAPK14 (unknown origin) at 1 uM in presence of 100 uM ATP
[8] = target: Platelet-derived growth factor receptor alpha (Homo sapiens) (UniProt P16234); test: Inhibition of PDGFRA (unknown origin) at 1 uM in presence of 100 uM ATP
[9] = target: Ribosomal protein S6 kinase alpha-1 (Homo sapiens) (UniProt Q15418); test: Inhibition of RSK1 (unknown origin) at 1 uM in presence of 100 uM ATP
NCI-H460 = test: Growth inhibition of human NCI-H460 cells after 72 hrs by coulter counter method; type: functional, cell-based; settings: NCI-H460, 72 h
[10] = target: Maternal embryonic leucine zipper kinase (Homo sapiens) (UniProt Q14680); test: Inhibition of MELK (unknown origin) at 1 uM in presence of 100 uM ATP
[11] = Growth inhibition of human HCT116 cells after 72 hrs by coulter counter method; type: functional, cell-based; settings: HCT-116, 72 h
[12] = target: Ribosomal protein S6 kinase alpha-5 (Homo sapiens) (UniProt O75582); test: Inhibition of MSK1 (unknown origin) at 1 uM in presence of 100 uM ATP
[13] = target: Focal adhesion kinase 1 (Homo sapiens) (UniProt Q05397); test: Inhibition of PTK2 (unknown origin) at 1 uM in presence of 100 uM ATP
[14] = Selectivity index, ratio of IC50 for human NCI-H460 cells to IC50 for recombinant AKT (unknown origin)
[15] = target: Tyrosine-protein kinase CSK (Homo sapiens) (UniProt P41240); test: Inhibition of CSK (unknown origin) at 1 uM in presence of 100 uM ATP
[16] = target: 5'-AMP-activated protein kinase catalytic subunit alpha-1 (Homo sapiens) (UniProt Q13131); test: Inhibition of AMPKalpha1 (unknown origin) at 1 uM in presence of 100 uM ATP
[17] = target: Dual specificity mitogen-activated protein kinase kinase 1 (Homo sapiens) (UniProt Q02750); test: Inhibition of MEK1 (unknown origin) at 1 uM in presence of 100 uM ATP
Homo sapiens [18] = species: Homo sapiens; test: Inhibition of PKAalpha (unknown origin) at 1 uM in presence of 100 uM ATP
[19] = target: Protein kinase C alpha type (Homo sapiens) (UniProt P17252); test: Inhibition of PKCalpha (unknown origin) at 1 uM in presence of 100 uM ATP
[20] = target: Hepatocyte growth factor receptor (Homo sapiens) (UniProt P08581); test: Inhibition of MET (unknown origin) at 1 uM in presence of 100 uM ATP
[21] = target: PAS domain-containing serine/threonine-protein kinase (Homo sapiens) (UniProt Q96RG2); test: Inhibition of PASK (unknown origin) at 1 uM in presence of 100 uM ATP
[22] = target: Serine/threonine-protein kinase Sgk1 (Homo sapiens) (UniProt O00141); test: Inhibition of SGK1 (unknown origin) at 1 uM in presence of 100 uM ATP
[23] = target: Vascular endothelial growth factor receptor 2 (Homo sapiens) (UniProt P35968); test: Inhibition of VEGFR2 (unknown origin) at 1 uM in presence of 100 uM ATP
[24] = target: Tyrosine-protein kinase Lyn (Homo sapiens) (UniProt P07948); test: Inhibition of LYN A (unknown origin) at 1 uM in presence of 100 uM ATP
[25] = target: RAC-alpha serine/threonine-protein kinase (Homo sapiens, UniProt P31749); test: Irreversible inhibition of AKT1 (unknown origin) Z'-LYTE kinase assay in presence of ATP; settings: TDE = time-dependent effect
How it was run: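 Recombinant AKT1 activity read by the FRET-based Z′-LYTE kit, which measures phosphorylation of a peptide substrate. […] IC50 values are averages of three independent experiments with 95% confidence intervals.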

[26] = target: Aurora kinase A (Homo sapiens) (UniProt O14965); test: Inhibition of AURKA (unknown origin) at 1 uM in presence of 100 uM ATP
Homo sapiens [27] = species: Homo sapiens; test: Selectivity for AKT1 (unknown origin) over PKAalpha (unknown origin)
How it was run: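 Selectivity is the PKAα IC50 divided by the AKT1 IC50. Both IC50s were measured in the FRET-based Z′-LYTE peptide-phosphorylation assay.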

[28] = target: Testis-specific serine/threonine-protein kinase 1 (Homo sapiens) (UniProt Q9BXA7); test: Inhibition of TSSK1 (unknown origin) at 1 uM in presence of 100 uM ATP
[29] = target: Tyrosine-protein kinase SYK (Homo sapiens) (UniProt P43405); test: Inhibition of SYK (unknown origin) at 1 uM in presence of 100 uM ATP
[30] = target: Serine/threonine-protein kinase PLK1 (Homo sapiens) (UniProt P53350); test: Inhibition of PLK1 (unknown origin) at 1 uM in presence of 100 uM ATP
[31] = target: Cyclin-dependent kinase 1/cyclin B1 (Homo sapiens) (UniProt P06493+P14635); test: Inhibition of CDK1/cyclinB (unknown origin) at 1 uM in presence of 100 uM ATP; type: protein-complex assay
[32] = target: CDK2/Cyclin A2 (Homo sapiens) (UniProt P24941+P20248); test: Inhibition of CDK2/cyclinA (unknown origin) at 1 uM in presence of 100 uM ATP; type: protein-complex assay
[33] = target: AMP-activated protein kinase, AMPK (Homo sapiens) (UniProt P54646+O43741+P54619+Q9UGJ0+Q9Y478+Q13131+Q9UGI9); test: Inhibition of AMPKalpha1/beta1/gamma1 (unknown origin) at 1 uM in presence of 100 uM ATP; type: protein-complex assay

Mitogen-activated protein kinase 14 (Homo sapiens), sequence (Q16539 whole entry): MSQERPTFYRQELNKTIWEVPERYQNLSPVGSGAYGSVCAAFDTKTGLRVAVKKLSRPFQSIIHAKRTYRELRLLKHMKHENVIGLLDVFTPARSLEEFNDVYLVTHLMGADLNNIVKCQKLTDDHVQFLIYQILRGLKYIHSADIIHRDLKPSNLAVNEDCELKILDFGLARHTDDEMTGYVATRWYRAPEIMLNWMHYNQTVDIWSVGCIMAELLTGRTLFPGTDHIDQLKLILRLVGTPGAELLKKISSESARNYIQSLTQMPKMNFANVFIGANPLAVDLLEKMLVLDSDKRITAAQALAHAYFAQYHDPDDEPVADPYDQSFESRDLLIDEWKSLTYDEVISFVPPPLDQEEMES
Mitogen-activated protein kinase kinase kinase kinase 5 (Homo sapiens), sequence (Q9Y4K4 whole entry, looked up): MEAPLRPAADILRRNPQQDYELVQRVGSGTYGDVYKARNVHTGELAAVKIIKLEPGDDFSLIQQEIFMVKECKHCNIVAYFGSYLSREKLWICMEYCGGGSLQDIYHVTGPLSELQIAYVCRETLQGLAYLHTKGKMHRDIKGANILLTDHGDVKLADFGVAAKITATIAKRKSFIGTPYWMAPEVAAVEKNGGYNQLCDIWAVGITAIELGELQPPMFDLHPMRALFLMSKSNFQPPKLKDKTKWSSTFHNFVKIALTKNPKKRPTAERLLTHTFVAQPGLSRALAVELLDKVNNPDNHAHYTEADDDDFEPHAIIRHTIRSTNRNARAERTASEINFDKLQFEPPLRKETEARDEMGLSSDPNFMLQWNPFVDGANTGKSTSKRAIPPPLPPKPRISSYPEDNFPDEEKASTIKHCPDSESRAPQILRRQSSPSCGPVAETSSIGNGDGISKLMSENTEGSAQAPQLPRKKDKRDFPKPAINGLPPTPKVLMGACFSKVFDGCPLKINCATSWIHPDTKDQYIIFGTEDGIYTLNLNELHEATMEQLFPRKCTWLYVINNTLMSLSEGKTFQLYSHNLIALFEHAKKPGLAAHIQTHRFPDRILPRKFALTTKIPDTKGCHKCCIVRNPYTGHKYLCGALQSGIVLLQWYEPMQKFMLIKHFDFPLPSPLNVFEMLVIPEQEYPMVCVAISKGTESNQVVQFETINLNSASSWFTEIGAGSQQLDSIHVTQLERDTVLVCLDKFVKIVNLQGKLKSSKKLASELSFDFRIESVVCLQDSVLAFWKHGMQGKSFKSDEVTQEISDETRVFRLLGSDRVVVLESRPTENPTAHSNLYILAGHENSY
5'-AMP-activated protein kinase catalytic subunit alpha-1 (Homo sapiens), sequence (Q13131 whole entry, looked up): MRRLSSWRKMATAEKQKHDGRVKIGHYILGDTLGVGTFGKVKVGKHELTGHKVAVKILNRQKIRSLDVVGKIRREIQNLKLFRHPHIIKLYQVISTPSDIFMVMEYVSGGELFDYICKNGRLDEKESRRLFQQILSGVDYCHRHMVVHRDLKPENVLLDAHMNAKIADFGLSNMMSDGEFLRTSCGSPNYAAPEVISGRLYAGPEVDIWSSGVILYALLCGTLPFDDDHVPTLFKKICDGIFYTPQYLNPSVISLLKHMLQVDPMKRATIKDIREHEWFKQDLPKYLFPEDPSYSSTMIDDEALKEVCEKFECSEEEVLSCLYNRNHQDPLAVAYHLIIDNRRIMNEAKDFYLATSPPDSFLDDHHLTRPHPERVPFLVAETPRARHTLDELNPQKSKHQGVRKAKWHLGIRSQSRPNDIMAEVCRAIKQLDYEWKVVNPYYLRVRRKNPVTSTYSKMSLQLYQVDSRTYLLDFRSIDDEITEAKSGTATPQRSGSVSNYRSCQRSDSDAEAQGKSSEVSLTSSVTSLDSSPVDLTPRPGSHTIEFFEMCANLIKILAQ
cGMP-dependent protein kinase 1 (Homo sapiens), sequence (Q13976 whole entry): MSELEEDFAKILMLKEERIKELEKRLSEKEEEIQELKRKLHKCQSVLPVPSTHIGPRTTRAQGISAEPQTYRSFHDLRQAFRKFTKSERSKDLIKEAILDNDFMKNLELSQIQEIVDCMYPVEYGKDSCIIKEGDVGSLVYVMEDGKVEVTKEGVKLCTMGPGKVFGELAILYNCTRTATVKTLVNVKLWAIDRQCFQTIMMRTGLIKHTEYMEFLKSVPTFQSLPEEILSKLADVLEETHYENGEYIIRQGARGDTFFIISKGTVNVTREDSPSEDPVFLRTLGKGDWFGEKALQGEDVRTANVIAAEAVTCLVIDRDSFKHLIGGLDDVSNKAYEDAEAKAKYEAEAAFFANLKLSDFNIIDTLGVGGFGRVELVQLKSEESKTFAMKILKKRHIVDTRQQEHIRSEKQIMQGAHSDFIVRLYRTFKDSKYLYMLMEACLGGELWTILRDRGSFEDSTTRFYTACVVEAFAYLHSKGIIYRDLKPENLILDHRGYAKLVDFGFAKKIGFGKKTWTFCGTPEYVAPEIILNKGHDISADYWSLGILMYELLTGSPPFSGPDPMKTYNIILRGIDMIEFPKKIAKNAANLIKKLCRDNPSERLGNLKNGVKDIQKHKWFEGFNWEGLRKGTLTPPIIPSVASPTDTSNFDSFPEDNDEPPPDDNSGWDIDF
Platelet-derived growth factor receptor alpha (Homo sapiens), sequence (P16234 whole entry): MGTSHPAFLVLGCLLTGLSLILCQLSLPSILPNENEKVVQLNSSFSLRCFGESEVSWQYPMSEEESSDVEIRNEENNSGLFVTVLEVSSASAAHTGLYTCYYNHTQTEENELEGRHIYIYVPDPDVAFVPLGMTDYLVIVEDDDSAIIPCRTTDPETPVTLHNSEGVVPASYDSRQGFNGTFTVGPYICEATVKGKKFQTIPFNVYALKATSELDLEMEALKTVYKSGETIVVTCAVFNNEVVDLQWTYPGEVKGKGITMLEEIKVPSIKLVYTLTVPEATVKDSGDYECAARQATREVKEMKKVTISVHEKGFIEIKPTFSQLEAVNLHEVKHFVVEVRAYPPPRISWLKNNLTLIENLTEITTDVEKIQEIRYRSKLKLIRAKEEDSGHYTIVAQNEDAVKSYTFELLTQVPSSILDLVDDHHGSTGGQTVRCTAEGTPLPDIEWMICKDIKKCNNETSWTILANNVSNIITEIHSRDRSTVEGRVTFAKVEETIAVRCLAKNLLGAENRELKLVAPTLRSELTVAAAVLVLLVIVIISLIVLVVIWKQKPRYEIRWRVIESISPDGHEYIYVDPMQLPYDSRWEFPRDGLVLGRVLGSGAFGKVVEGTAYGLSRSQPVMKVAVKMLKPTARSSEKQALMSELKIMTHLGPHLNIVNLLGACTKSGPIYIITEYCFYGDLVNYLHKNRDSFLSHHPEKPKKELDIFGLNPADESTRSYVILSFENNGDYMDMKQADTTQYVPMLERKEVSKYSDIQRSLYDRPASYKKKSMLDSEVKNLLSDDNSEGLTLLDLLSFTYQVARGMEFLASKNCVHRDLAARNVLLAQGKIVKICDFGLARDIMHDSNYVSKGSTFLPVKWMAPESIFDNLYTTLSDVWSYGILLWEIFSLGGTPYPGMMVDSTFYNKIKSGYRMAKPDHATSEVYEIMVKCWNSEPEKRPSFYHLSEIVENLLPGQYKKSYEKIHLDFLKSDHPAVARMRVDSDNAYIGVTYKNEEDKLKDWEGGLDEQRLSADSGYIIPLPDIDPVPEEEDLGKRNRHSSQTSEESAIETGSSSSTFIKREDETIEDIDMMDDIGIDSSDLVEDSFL
Serine/threonine-protein kinase Sgk1 (Homo sapiens), sequence (O00141 whole entry): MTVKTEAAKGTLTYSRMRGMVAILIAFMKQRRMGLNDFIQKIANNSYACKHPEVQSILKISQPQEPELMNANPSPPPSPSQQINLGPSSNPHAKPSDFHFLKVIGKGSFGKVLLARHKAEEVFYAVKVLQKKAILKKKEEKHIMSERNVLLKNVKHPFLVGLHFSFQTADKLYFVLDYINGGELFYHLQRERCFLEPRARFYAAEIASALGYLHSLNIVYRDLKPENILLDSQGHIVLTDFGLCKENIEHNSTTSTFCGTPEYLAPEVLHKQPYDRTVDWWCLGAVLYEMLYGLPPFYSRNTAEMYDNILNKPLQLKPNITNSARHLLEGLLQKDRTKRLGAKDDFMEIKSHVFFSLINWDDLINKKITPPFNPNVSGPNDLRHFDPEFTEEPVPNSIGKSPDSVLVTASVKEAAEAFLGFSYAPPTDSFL
Aurora kinase A (Homo sapiens), sequence (O14965 whole entry): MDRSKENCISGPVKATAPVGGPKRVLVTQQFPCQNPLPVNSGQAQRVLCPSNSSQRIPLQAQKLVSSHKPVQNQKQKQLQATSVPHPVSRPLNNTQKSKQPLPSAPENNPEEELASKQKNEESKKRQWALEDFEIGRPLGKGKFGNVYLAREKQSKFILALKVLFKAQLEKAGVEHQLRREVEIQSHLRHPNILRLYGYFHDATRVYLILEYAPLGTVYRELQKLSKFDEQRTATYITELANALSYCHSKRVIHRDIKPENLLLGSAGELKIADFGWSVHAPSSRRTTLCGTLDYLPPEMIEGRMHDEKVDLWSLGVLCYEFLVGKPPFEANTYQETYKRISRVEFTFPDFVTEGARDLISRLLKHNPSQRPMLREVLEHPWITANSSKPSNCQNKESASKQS
Mitogen-activated protein kinase 1 (Homo sapiens), sequence (P28482 whole entry): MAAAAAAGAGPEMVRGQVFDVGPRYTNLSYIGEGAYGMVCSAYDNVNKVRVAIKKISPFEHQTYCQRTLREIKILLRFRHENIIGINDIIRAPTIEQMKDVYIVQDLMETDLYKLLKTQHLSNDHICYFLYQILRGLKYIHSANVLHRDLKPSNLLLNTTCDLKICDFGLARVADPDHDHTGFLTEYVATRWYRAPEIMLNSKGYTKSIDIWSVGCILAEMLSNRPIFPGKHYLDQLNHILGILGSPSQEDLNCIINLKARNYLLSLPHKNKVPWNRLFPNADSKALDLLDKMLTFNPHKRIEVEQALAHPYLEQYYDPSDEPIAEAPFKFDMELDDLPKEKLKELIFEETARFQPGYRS

`C=CC(=O)[C@H](Cc1ccccc1)NC(=O)OC(C)(C)C` gave an inhibition [1] of 15%, an inhibition [2] of 22% and an inhibition [3] of -2%. It also gave an inhibition [4] of 15%, an inhibition [5] of 8% and an inhibition [6] of -4%. The inhibition [7] was 17%, the inhibition [8] was 0% and the inhibition [9] was 5%. The IC50 (NCI-H460) was 22.9 µM, the inhibition [10] was 62% and the IC50 [11] was 21.5 µM. The inhibition [12] was 10%, the inhibition [13] was -4% and the “Ratio IC50” value [14] was 39. For the same compound, the inhibition [15] was 8%, the inhibition [16] was 46% and the inhibition [17] was 5%. It also gave an inhibition (Homo sapiens [18]) of -10%, an inhibition [19] of 18% and an inhibition [20] of 11%. The inhibition [21] was 19%, the inhibition [22] was 34% and the inhibition [23] was -6%. For the same compound, the inhibition [24] was 5%, the inhibition [25] was “tde” and the inhibition [26] was 35%. It also gave a Selectivity ratio (Homo sapiens [27]) of 90, an inhibition [28] of -1% and an inhibition [29] of -1%. It also gave an inhibition [30] of 10%, an inhibition [31] of 9% and an inhibition [32] of 3%. The inhibition [33] was 46%.
